The results in this text go back to ChEMBL document CHEMBL4342471, “Discovery of Thieno[2,3-d]pyrimidine-Based Hydroxamic Acid Derivatives as Bromodomain-Containing Protein 4/Histone Deacetylase Dual Inhibitors Induce Autophagic Cell Death in Colorectal Carcinoma Cells” (J Med Chem, 2020).

One series concerns the target Histone deacetylase 8 (Homo sapiens, UniProt Q9BY41). Put plainly: Inhibition of HDAC8 (unknown origin) using biotinylated histone H3 KAc peptide (1 to 21 residues) as substrate by HTRF assay.
For a further series, the target named is T1, Histone deacetylase 7 (Homo sapiens, UniProt Q8WUI4).
T1 sequence (Q8WUI4 whole entry): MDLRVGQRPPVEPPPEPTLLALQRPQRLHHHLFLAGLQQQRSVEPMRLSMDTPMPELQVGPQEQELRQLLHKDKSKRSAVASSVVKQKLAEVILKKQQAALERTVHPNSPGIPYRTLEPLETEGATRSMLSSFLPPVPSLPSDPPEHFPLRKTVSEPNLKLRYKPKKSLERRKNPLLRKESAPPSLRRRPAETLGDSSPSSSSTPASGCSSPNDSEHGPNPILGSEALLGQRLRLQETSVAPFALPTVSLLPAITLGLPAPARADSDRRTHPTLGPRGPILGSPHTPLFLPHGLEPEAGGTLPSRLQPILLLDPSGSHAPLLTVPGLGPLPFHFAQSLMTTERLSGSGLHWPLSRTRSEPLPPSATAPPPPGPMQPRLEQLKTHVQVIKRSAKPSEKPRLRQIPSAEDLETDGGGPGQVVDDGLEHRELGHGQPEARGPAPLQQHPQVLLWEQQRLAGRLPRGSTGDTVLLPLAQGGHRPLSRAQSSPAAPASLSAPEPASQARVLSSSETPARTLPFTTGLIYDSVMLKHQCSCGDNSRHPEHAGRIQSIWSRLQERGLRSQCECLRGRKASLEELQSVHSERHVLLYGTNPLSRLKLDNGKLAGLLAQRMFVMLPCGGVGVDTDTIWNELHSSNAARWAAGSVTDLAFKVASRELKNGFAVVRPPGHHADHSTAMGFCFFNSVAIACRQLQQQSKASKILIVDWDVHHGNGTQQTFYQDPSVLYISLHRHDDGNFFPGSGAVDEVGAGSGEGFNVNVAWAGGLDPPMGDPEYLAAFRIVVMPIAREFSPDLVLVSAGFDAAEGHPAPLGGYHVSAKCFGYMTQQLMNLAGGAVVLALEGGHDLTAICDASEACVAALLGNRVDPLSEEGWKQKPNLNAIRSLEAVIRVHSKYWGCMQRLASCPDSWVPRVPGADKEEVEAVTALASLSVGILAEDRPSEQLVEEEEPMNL
Kind of series: Inhibition of HDAC7 (unknown origin) using biotinylated histone H3 KAc peptide (1 to 21 residues) as substrate by HTRF assay.

The species entered for series [1] is Homo sapiens. Kind of series: Inhibition of BRD4/HDAC in human HCT116 cells assessed as inhibition of IL6-JAK-STAT3 signaling pathway by measuring decrease in LIFR expression at 0.5 uM after 24 hrs by Western blot analysis. Type of series: cell-based. Summed up: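 HCT-116 cells treated 24 h with 0.5 µM, 5.0 µM or 10 µM test agent depending on compound; OSMR, LIFR and downstream pathway proteins detected by western blot.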

Series [2] is described as follows: Toxicity in BALB/cAnNCrl mouse xenografted with human HCT116 cells assessed as effect on heart morphological changes at 15 to 30 mg/kg, po administered on day 1 to day 19 measured on day 19 by hematoxylin and eosin staining based assay. The format is organism-based. The note with it: in vivo. In short, it runs like this: (§1)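 HCT-116 xenograft mice dosed orally at 15 or 30 mg/kg for 19 days, saline as vehicle control; body weights tracked, and main organs sectioned and H&E-stained at study end.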

Series [3] has as its system HCT-116. Kind of series: Induction of apoptosis in human HCT116 cells assessed as apoptotic cells at 0.5 uM by Annexin-V FITC/propidium iodide staining-based flow cytometry (reference value: 6.3 +/- 0.4 %). The format is functional. (Flow cytometry measures light scatter and fluorescence of single cells or particles in a stream.)
For series [4], the species on record is Homo sapiens. Put plainly: Inhibition of BRD4/HDAC in human HCT116 cells assessed as increase in caspase 3 cleavage at 0.2 to 0.5 uM measured after 24 hrs by Western blot analysis. The format is cell-based. For orientation: Immunoblotting shows a protein as a band on a membrane.
For series [5], the target named is T2, Bromodomain-containing protein 4 (Homo sapiens, UniProt O60885). Kind of series: Inhibition of human recombinant His-tagged BRD4 BD2 domain using H-SGRGK(Ac)GGK(Ac)GLGK-(Ac)GGAK(Ac)RHRK(Biotin)-OH as substrate preincubated with enzyme for 30 mins followed by substrate addition measured after 30 mins by AlphaScreen assay. Background: In Alpha technology, singlet oxygen from a donor bead excites a nearby acceptor bead.

Series [6] concerns Mus musculus. Put plainly: Downregulation of Ki67 expression in tumor tissue of BALB/cAnNCrl mouse xenografted with human HCT116 cells at 15 to 30 mg/kg, po administered on day 1 to day 19 measured on day 19 by Ki67-staining based immunohistochemical analysis. The format is functional, organism-based. In short, it runs like this:
(§2)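 HCT-116 xenograft mice were dosed orally at 15 or 30 mg/kg, or 30 mg/kg for reference agents, for 19 days, with vehicle or saline controls. Tumor sections were stained for Ki-67, c-Myc, Ac-H3, BRD4, LC3-II, LIFR and p-STAT3 by immunohistochemistry, and TUNEL staining was used as the apoptosis marker.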

Series [7] has as its target Bromodomain-containing protein 3 (Homo sapiens, UniProt Q15059). Kind of series: Inhibition of human recombinant His-tagged BRD3 BD1 domain expressed in Escherichia coli BL21(DE3)-R3-pRARE2 cells by AlphaScreen assay.
In series [8] the test system is Mus musculus. Kind of series: Increase in LIFR expression in tumor tissue of BALB/cAnNCrl mouse xenografted with human HCT116 cells at 15 to 30 mg/kg, po administered on day 1 to day 19 measured on day 19 by immunohistochemical analysis. Type of series: functional, organism-based. Summed up: as §2
The species entered for series [9] is Homo sapiens. Kind of series: Inhibition of BRD4/HDAC in human HCT116 cells assessed as increase in IL6 mRNA level at 0.5 uM after 24 hrs by RT-PCR analysis. The format is cell-based. Summed up:
(§3)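 HCT-116 cells incubated 24 h with test agent (0.5 µM, 2.0 µM or 10 µM depending on compound); IL6, OSM, LIF and CTF1 mRNA levels then quantified.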

The nature of series [10]: Toxicity in BALB/cAnNCrl mouse xenografted with human HCT116 cells assessed as effect on body weight at 15 to 30 mg/kg, po administered on day 1 to day 19 […]. Type of series: organism-based. The note with it: in vivo. In short, it runs like this:
as §1

The species named for series [11] is Homo sapiens. Put plainly: Inhibition of BRD4/HDAC in human HCT116 cells assessed as increase in CTF1 mRNA level at 0.5 uM after 24 hrs by RT-PCR analysis. The format is cell-based. Summed up:
as §3

Series [12] deals with HCT-116. Kind of series: Antitumor activity against human HCT116 cells xenografted in BALB/cAnNCrl mouse assessed as average tumor growth inhibition at 15 to 30 mg/kg, po administered on day 1 to day 19 relative to control. The format is functional. Summed up: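 HCT-116 xenografts in mice were given the test agent orally at 15 or 30 mg/kg, with a saline control group, over 19 days. Tumor volume was followed during treatment and tumors were weighed at the end. Body weight was monitored. Inhibition is expressed as treatment-to-control (T/C) ratio.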

For series [13], the target named is T2, Bromodomain-containing protein 4. Put plainly: Inhibition of BRD4 in human HCT116 cells assessed as induction of autophagic vacuole formation in cytoplasm at 0.5 uM measured after 24 hrs by transmitted electron microscopy. The format is cell-based. In short, it runs like this:
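HCT-116 cells were incubated with 0.5 μM compound for 24 hours, fixed, and imaged by transmission electron microscopy for cytoplasmic autophagic vacuoles.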

Series [14] addresses Bromodomain-containing protein 2 (Homo sapiens, UniProt P25440). Kind of series: Inhibition of human recombinant His-tagged BRD2 BD2 domain expressed in Escherichia coli BL21(DE3)-R3-pRARE2 cells by AlphaScreen assay.

Activity calls are given as the source filed them. No cut-off for these calls is given here.

Bromodomain-containing protein 3, sequence (Q15059 whole entry, the tested form may be a part): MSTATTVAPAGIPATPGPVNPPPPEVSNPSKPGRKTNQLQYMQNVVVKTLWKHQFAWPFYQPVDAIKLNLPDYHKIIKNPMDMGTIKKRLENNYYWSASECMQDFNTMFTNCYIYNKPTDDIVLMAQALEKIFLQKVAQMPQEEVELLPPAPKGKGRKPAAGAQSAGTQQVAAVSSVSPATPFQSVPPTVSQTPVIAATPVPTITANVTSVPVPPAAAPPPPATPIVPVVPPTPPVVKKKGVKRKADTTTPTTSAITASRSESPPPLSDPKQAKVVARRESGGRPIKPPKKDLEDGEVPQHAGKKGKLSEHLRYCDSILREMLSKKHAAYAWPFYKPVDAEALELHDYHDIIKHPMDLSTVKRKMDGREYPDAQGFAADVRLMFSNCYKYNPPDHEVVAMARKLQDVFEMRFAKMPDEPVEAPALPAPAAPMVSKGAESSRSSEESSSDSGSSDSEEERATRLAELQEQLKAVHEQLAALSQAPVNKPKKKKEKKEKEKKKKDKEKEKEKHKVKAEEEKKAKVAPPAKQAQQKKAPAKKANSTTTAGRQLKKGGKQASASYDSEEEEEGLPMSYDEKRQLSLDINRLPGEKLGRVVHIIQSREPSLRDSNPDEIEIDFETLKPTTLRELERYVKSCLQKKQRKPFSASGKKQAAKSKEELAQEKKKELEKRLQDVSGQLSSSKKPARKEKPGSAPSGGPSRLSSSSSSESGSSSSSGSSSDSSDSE
Bromodomain-containing protein 2, sequence (P25440 whole entry, the tested form may be a part): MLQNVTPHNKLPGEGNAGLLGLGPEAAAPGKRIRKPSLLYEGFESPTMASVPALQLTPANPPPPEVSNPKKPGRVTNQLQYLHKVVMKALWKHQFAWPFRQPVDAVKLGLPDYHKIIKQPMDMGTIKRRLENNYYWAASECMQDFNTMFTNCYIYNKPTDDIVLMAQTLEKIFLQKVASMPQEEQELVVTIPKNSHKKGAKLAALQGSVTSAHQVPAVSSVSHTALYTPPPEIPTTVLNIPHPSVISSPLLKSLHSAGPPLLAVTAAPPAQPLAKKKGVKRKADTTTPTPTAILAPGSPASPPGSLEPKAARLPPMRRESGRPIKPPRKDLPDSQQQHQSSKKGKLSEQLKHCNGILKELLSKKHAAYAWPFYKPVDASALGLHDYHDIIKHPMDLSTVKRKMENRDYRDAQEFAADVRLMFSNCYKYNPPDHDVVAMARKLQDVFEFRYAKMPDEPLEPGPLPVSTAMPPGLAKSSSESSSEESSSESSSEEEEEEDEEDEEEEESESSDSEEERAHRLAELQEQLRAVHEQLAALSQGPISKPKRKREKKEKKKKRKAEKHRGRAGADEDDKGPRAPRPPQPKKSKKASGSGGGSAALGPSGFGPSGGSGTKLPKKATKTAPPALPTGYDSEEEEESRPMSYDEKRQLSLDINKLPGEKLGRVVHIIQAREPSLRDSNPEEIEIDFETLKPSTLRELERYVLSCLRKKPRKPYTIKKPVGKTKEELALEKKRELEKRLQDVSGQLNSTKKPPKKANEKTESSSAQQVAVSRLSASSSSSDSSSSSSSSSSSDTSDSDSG
Histone deacetylase 8, sequence (Q9BY41 whole entry, the tested form may be a part): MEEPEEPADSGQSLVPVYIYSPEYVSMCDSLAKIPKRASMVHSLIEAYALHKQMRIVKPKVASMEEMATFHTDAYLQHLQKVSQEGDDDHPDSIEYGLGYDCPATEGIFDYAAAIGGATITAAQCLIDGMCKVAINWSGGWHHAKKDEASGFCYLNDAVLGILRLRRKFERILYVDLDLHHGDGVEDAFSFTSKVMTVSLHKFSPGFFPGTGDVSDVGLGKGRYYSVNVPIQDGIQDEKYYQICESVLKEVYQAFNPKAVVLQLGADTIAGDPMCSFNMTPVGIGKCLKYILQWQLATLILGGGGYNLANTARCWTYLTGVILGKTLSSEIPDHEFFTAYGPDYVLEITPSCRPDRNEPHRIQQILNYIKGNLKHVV

Consider `Cc1cc(-c2nc3sc4c(c3c(=O)[nH]2)CCN(C)C4)cc(C)c1OCCCCCC(=O)NO`, for which the IC50 at Histone deacetylase 8 was 167 nM; against Histone deacetylase 7 it was > 10 µM; in series [5], 2050 nM; in series [7], > 20 µM; in [14] it was > 20 µM. The inhibition result (in the series listed under Homo sapiens [1]; in the series filed under Homo sapiens [4]; in the series with Mus musculus [6]; in the series filed under Homo sapiens [9]; in the series filed under Homo sapiens [11]; in [13]) was “Active” in each case. For the same molecule, the Activity entry in series [2] is reported as “Non-Toxic”; with HCT-116 [3], 45.3%; in series [10] it was “Non-Toxic”. In the series on Mus musculus [8], the outcome was inactive. In addition, in the series on HCT-116 [12], the “growth inhibition (GI)” value stood at 68.8%.

Usually IC50 stands for the point on the concentration scale where inhibition reaches its midpoint.
